Results as given in ChEMBL document CHEMBL5357047, “The development of thymol-isatin hybrids as broad-spectrum antibacterial agents with potent anti-MRSA activity” (RSC Med Chem, 2024).
≈ marks a conversion by molar mass, not a printed value.

Columns and labels:
Assay type in all cases: functional
[1] = system: Staphylococcus aureus; assay: Antibacterial activity against Methicillin-resistant Staphylococcus aureus ATCC 33591 assessed as inhibition of bacterial growth at 50 uM measured after 48 hrs by agar well diffusion method; conditions: read-out: IZ
How it was run: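 Agar well diffusion on Mueller Hinton agar seeded with bacteria at 0.5 McFarland. […] Incubated 48 h at 37 °C aerobically; zone of inhibition diameter (mm) measured. Triplicate.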

[2] = system: Enterococcus faecalis; assay: Antibacterial activity against clinically isolated Enterococcus faecalis RBRJ015 assessed as inhibition of bacterial growth at 50 uM measured after 48 hrs by agar well diffusion method; conditions: read-out: IZ
[3] = system: Enterobacter cloacae; assay: Antibacterial activity against clinically isolated Enterobacter cloacae RBRJ017 assessed as inhibition of bacterial growth at 50 uM measured after 48 hrs by agar well diffusion method; conditions: read-out: IZ
[4] = system: Escherichia coli; assay: Antibacterial activity against clinically isolated Escherichia coli RBRJ013 assessed as inhibition of bacterial growth at 50 uM measured after 48 hrs by agar well diffusion method; conditions: read-out: IZ
[5] = system: Staphylococcus aureus; assay: Antibacterial activity against clinically isolated Staphylococcus aureus RBRJ010 assessed as inhibition of bacterial growth at 50 uM measured after 48 hrs by agar well diffusion method; conditions: read-out: IZ
[6] = system: Pseudomonas aeruginosa; assay: Antibacterial activity against Pseudomonas aeruginosa MTCC 424 assessed as inhibition of bacterial growth at 50 uM measured after 48 hrs by agar well diffusion method; conditions: read-out: IZ
[7] = system: Klebsiella pneumoniae; assay: Antibacterial activity against clinically isolated Klebsiella pneumoniae RBRJ019 assessed as inhibition of bacterial growth at 50 uM measured after 48 hrs by agar well diffusion method; conditions: read-out: IZ
[8] = system: Klebsiella pneumoniae; assay: Antibacterial activity against clinically isolated Klebsiella pneumoniae RBRJ024 assessed as inhibition of bacterial growth at 50 uM measured after 48 hrs by agar well diffusion method; conditions: read-out: IZ
[9] = system: Staphylococcus epidermidis; assay: Antibacterial activity against Staphylococcus epidermidis MTCC 435 assessed as inhibition of bacterial growth at 50 uM measured after 48 hrs by agar well diffusion method; conditions: read-out: IZ
[10] = system: Acinetobacter baumannii; assay: Antibacterial activity against clinically isolated Acinetobacter baumannii RBRJ027 assessed as inhibition of bacterial growth at 50 uM measured after 48 hrs by agar well diffusion method; conditions: read-out: IZ
[11] = system: Staphylococcus aureus; assay: Antibacterial activity against Staphylococcus aureus MTCC 740 assessed as inhibition of bacterial growth at 50 uM measured after 48 hrs by agar well diffusion method; conditions: read-out: IZ
[12] = system: Escherichia coli; assay: Antibacterial activity against Escherichia coli MTCC 119 assessed as inhibition of bacterial growth at 50 uM measured after 48 hrs by agar well diffusion method; conditions: read-out: IZ
[13] = system: Klebsiella pneumoniae; assay: Antibacterial activity against Klebsiella pneumoniae MTCC 109 assessed as inhibition of bacterial growth at 50 uM measured after 48 hrs by agar well diffusion method; conditions: read-out: IZ
[14] = system: Escherichia coli; assay: Antibacterial activity against clinically isolated Escherichia coli RBRJ005 assessed as inhibition of bacterial growth at 50 uM measured after 48 hrs by agar well diffusion method; conditions: read-out: IZ
[15] = system: Enterococcus faecalis; assay: Antibacterial activity against Enterococcus faecalis MTCC 439 assessed as inhibition of bacterial growth at 50 uM measured after 48 hrs by agar well diffusion method; conditions: read-out: IZ
[16] = system: Staphylococcus aureus; assay: Antibacterial activity against clinically isolated Methicillin-resistant Staphylococcus aureus assessed as inhibition of bacterial growth at 50 uM measured after 48 hrs by agar well diffusion method; conditions: read-out: IZ
[17] = system: Staphylococcus aureus; assay: Bactericidal activity against clinically isolated Staphylococcus aureus RBRJ010 assessed as inhibition of bacterial growth measured after 48 hrs by agar plate method
How it was run: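 MBC: 10 μL from wells showing no INT colour change after broth microdilution subcultured on drug-free Mueller Hinton agar, 48 h at 37 °C aerobically; lowest concentration with no visible growth taken as MBC (μM). Triplicate.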

[18] = system: Staphylococcus aureus; assay: Antibacterial activity against clinically isolated Staphylococcus aureus RBRJ010 assessed as inhibition of bacterial growth measured after 48 hrs by broth microdilution method
[19] = system: Staphylococcus aureus; assay: Bactericidal activity against Staphylococcus aureus MTCC 740 assessed as inhibition of bacterial growth measured after 48 hrs by agar plate method
How it was run: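 MBC: aliquots from microdilution wells without colour change subcultured on drug-free Mueller Hinton agar, 48 h at 37 °C aerobically. MBC is the lowest concentration with no visible growth. Triplicate.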

[20] = system: Staphylococcus aureus; assay: Antibacterial activity against Staphylococcus aureus MTCC 740 assessed as inhibition of bacterial growth measured after 48 hrs by broth microdilution method

| Compound | zone of inhibition at 50 µM [1] [mm] | zone of inhibition at 50 µM [2] [mm] | zone of inhibition at 50 µM [3] [mm] | zone of inhibition at 50 µM [4] [mm] | zone of inhibition at 50 µM [5] [mm] | zone of inhibition at 50 µM [6] [mm] | zone of inhibition at 50 µM [7] [mm] | zone of inhibition at 50 µM [8] [mm] | zone of inhibition at 50 µM [9] [mm] | zone of inhibition at 50 µM [10] [mm] | zone of inhibition at 50 µM [11] [mm] | zone of inhibition at 50 µM [12] [mm] | zone of inhibition at 50 µM [13] [mm] | zone of inhibition at 50 µM [14] [mm] | zone of inhibition at 50 µM [15] [mm] | zone of inhibition at 50 µM [16] [mm] | MBC [17] [µM] | MIC [18] [µM] | MBC [19] [µM] | MIC [20] [µM] |
| --- | --- | --- | --- | --- | --- | --- | --- | --- | --- | --- | --- | --- | --- | --- | --- | --- | --- | --- | --- | --- |
| Cc1ccc(C(C)C)c(OCc2cn(CCCCN3C(=O)C(=O)c4cc(F)ccc43)nn2)c1 | 16.4 | 14.6 | 12.5 | 11.1 | 12.2 | 12.2 | 13.2 | 11.3 | 15.1 | 11.8 | 19.2 | 11.2 | 14.4 | 12.2 | 10 | 16.2 |  |  |  |  |
| COc1ccc2c(c1)C(=O)C(=O)N2CCn1cc(COc2cc(C)ccc2C(C)C)nn1 | 15.5 | 11.3 | 13.2 | 11.1 | 20.3 | 11.5 | 14.6 | 14.9 | 16.4 | 11.4 | 16.2 | 16.2 | 15.3 | 11.5 | 15.5 | 15.3 | 125 (≈ 54.3 µg/mL) | 62.5 (≈ 27.2 µg/mL) |  |  |
| Cc1ccc(C(C)C)c(OCc2cn(CCCCN3C(=O)C(=O)c4cc(C)ccc43)nn2)c1 | 14.2 | 15.3 | 11.6 | 11.4 | 14.6 | 12.9 | 13.2 | 12.2 | 11.4 | 10.4 | 19.5 | 15.5 | 15.4 | 13.1 | 12.4 | 15.8 |  |  |  |  |
| Cc1ccc(C(C)C)c(OCc2cn(CCCCN3C(=O)C(=O)c4cc(I)ccc43)nn2)c1 | 14 | 11.2 | 10.2 | 10.9 | 11.9 | 10.6 | 10.7 | 10.1 | 13.5 | 10.1 | 16.9 | 10.2 | 12.2 | 10.4 | 10.1 | 13.5 |  |  |  |  |
| Cc1ccc(C(C)C)c(OCc2cn(CCN3C(=O)C(=O)c4cc(Cl)ccc43)nn2)c1 | 14.6 | 15.2 | 14.2 | 13.1 | 19.6 | 14.1 | 15.2 | 13.6 | 16.2 | 12 | 19.3 | 13.6 | 15.1 | 13.2 | 11.2 | 14.3 |  |  |  |  |
| Cc1ccc(C(C)C)c(OCc2cn(CCN3C(=O)C(=O)c4cc(I)ccc43)nn2)c1 | 13.1 | 12.9 | 13.1 | 11.3 | 14.1 | 10.4 | 11.6 | 12.2 | 13.4 | 12.1 | 15.2 | 11.3 | 12.7 | 10.3 | 12.2 | 13.2 |  |  |  |  |
| Cc1ccc(C(C)C)c(OCc2cn(CCN3C(=O)C(=O)c4cc(Br)ccc43)nn2)c1 | 13.3 | 12.4 | 13.3 | 13.2 | 16.4 | 14 | 11.2 | 12.3 | 15.3 | 12.5 | 16.2 | 12.5 | 13.2 | 12.5 | 13.6 | 14.2 |  |  |  |  |
| Cc1ccc(C(C)C)c(OCc2cn(CCCCN3C(=O)C(=O)c4cc(Br)ccc43)nn2)c1 | 13.1 | 13.8 | 11.1 | 11 | 11.2 | 11.3 | 11.4 | 10.9 | 14.2 | 10.7 | 18.1 | 11.1 | 13.5 | 11.8 | 10.3 | 13.5 |  |  |  |  |
| Cc1ccc(C(C)C)c(OCc2cn(CCCCN3C(=O)C(=O)c4ccccc43)nn2)c1 | 19 | 17.6 | 12.6 | 11.5 | 16.2 | 13.7 | 14.4 | 15.6 | 16.2 | 11.2 | 22.1 | 16.5 | 15.2 | 13.6 | 13.2 | 19.6 |  |  | 31.2 (≈ 13.5 µg/mL) | 15.6 (≈ 6.75 µg/mL) |
| COc1ccc2c(c1)C(=O)C(=O)N2CCCCn1cc(COc2cc(C)ccc2C(C)C)nn1 | 13.2 | 13.2 | 10.9 | 11.3 | 13.2 | 11.3 | 12.2 | 11.3 | 12.6 | 10.2 | 19 | 14.4 | 14.7 | 14.2 | 11.2 | 15.2 |  |  |  |  |
| Cc1ccc(C(C)C)c(OCc2cn(CCN3C(=O)C(=O)c4cc(F)ccc43)nn2)c1 | 15.3 | 19.3 | 14.2 | 14.2 | 19.2 | 14.2 | 14.2 | 13.2 | 17.3 | 11.9 | 20.3 | 13.3 | 15.2 | 14.3 | 15.1 | 16.6 |  |  | 125 (≈ 52.8 µg/mL) | 62.5 (≈ 26.4 µg/mL) |
| Cc1ccc(C(C)C)c(OCc2cn(CCCCN3C(=O)C(=O)c4cc(Cl)ccc43)nn2)c1 | 13.6 | 13.4 | 11.5 | 11.4 | 12.6 | 12.4 | 12.3 | 10.3 | 14.3 | 11.1 | 18.4 | 10.3 | 13.2 | 12.3 | 11.2 | 14.2 |  |  |  |  |
